This is a sample that favours compounds with a hit; in the whole collection about 1.9% have one here.
HIF activator = HIF pathway transcriptional activation; 300,000 tested, 0.32% active; AID 1910; U2OS HRE-luciferase reporter, luminescence; normalized: DMSO 0%, desferrioxamine 100%; activation, % at 7.5 µM (by protocol);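 active means mean activation of at least 10% of the iron chelator positive control signal, with at least half of replicates also reaching 10%; inconclusive means mean and replicate majority disagree about reaching 10%; inactive means mean and most replicates under 10%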
proCasp7 act = counter-screen: procaspase-7 (human) activation. activation, % at 8.5 µM. P55210. 330,000 tested, 0.093% active. recombinant procaspase-7, Ac-DEVD-pNA absorbance 405 nm; D23A/D198A/D206A triple mutant, cannot self-cleave; scale: DMSO 0, 5 µM enzyme 100;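 active means percent activation above the screen-wide mean plus 3 SD, cut at about 25% in these data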
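Assay system: Uncleavable procaspase-7 mutant enzyme / Input: 2 µM procaspase-7 mutant as dispensed / Dosing: single nominal 8.5 µM compound dose, 0.8% DMSO final / Timing: 1 h enzyme–compound preincubation and 2 h substrate reaction, both 25 °C / Detection: p-Nitroaniline absorbance at 405 nm, read at 0 and 120 min / Replication: singlicate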
Calb FLC = C. albicans growth modulation with fluconazole; C. albicans CaCi-2 (fluconazole-resistant clinical isolate) + fluconazole, Alamar Blue growth, 48 h; growth inhibition, % (no concentration beside the values); 300,000 tested, 0.57% active; AID 1979;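 active means growth inhibition above about 58% in most replicates, limit read from the data, passing the limit was not always enough; inconclusive means exactly half the replicates above a set limit; inactive means most replicates below a set limit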;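 further: all wells also contain fluconazole at 8 µg/ml as a sub-toxic cotreatment; 0% = median of DMSO wells and 100% = median of geldanamycin control wells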
procasp3 activ = activators of human procaspase-3 | 330,000 tested, 0.11% active | activation, % at 8.5 µM | AID 463141 | recombinant procaspase-3 D3A, Ac-DEVD-pNA absorbance 405 nm;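 active means activation above the mean of all tested compounds plus 3 SD, cut at about 21% in these data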;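 further: 0% = DMSO alone and 100% = DMSO wells spiked with extra 5 µM PC-3 D3A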
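Assay system – Procaspase-3 D3A mutant · Benchmarks – DMSO low control, extra-enzyme high control · Technique – 405 nm absorbance of p-nitroaniline, reads at 0 and 120 min · Doses – 8.5 µM nominal · Measure – % activation between DMSO and enzyme-spiked controls · Also added – Ac-DEVD-pNA chromogenic peptide substrate · Schedule – 1 h compound preincubation, 2 h substrate hydrolysis at 25 °C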
Neddyl block = blocks human cullin neddylation. P61081+Q13564. TR-FRET cullin neddylation, biochemical. inhibition, % at 25 µM. 360,000 tested, 0.58% active; in the data active means inhibition above about 36%
Target sequence (P61081 whole entry, looked up): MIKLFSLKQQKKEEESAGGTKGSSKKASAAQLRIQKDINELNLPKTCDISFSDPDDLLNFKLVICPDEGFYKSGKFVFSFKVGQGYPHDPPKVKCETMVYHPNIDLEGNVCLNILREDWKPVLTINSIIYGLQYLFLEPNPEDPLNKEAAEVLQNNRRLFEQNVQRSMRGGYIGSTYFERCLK
Target sequence (Q13564 whole entry, looked up): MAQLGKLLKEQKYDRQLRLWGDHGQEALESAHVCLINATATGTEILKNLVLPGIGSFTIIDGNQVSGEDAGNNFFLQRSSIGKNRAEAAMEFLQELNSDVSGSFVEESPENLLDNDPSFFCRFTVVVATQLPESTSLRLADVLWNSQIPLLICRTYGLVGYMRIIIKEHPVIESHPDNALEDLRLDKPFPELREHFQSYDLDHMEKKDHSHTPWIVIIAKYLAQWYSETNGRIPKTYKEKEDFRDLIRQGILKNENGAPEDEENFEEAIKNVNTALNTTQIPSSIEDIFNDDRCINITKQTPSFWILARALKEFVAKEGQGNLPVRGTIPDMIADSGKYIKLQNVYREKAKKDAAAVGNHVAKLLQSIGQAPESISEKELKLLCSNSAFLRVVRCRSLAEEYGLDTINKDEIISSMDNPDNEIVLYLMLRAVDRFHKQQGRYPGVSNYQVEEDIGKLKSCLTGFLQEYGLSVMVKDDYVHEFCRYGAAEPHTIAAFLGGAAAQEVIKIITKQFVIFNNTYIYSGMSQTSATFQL
FXN GAA850 act = frataxin GAA850 promoter activation; activation, % at 6 µM; 360,000 tested, 0.56% active; HEK293 lucGAA850 FXN promoter luciferase reporter, 24 h; percent of 10 µM SAHA response;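 active means activation above the average of all compounds screened plus 3 SD, cutoff fixed separately per campaign, cut at about 7.5% in these data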;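 further: 0% = DMSO wells and 100% = 10 µM SAHA wells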
GAA30 counter = counter-screen for GAA850 frataxin promoter activators: GAA30 promoter activation; 1,900 tested, 66% active; shares compounds with FXN GAA850 act; activation, % at 6 µM; HEK293 lucGAA30 FXN promoter luciferase, 24 h; DMSO = 0%, 5 µM ipriflavone = 100%;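 active means mean activation above the mean of solvent-only control wells plus 3 SD, cut at about 22% in these data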;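 further: counterscreen of GAA850 promoter hits where activity marks nonselective or luminescence artifacts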
FXN GAA850 conf = confirmation of GAA850 frataxin (FXN) promoter activators; 1,900 tested, 86% active; shares compounds with FXN GAA850 act; AID 588351; activation, % at 6 µM; HEK293 lucGAA850 FXN promoter luciferase reporter, 24 h; 100% = activation by SAHA;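 active means mean activation above a set limit taken from the primary screen, cut at about 8% in these data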;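 further: 0% = DMSO wells and 100% = 10 µM SAHA wells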
* = called active by the depositor; ? = inconclusive; . = not tested or not shown.

SMILES	HIF activator	proCasp7 act	Calb FLC	procasp3 activ	Neddyl block	FXN GAA850 act	GAA30 counter	FXN GAA850 conf
O=C1NC[C@H](CCCCN2C[C@H](Cc3ccccc3)N(CC3CCCCC3)C(=O)C2=O)N(CCc2ccccc2)C1=O	.	.	.	.	9	.	.	.
CC(=O)c1cn(CC(=O)Nc2ccccc2F)c2ccccc12	-3	-9	3	6	0	1	.	.
O=C1CC(c2ccco2)Sc2nc3ccccc3n21 (stereo not drawn)	4	5	-8	0	5	8.3*	84*	22*
COCCCNc1nc(SCc2ccccc2)nc2sc3c(c12)CCC3	0	-17	19	-19	0	14*	31*	21*
CNC(=O)CN(c1ccc(C23CC4CC(CC(C4)C2)C3)cc1)S(C)(=O)=O	0	-2	?	-8	-8	7.6*	26*	15*
C/C(=N\O)c1sc(-c2ccccc2)nc1C	2	.	-5	.	-11	8.1*	123*	34*
Cc1cc(CNC[C@H]2O[C@@H](n3cnc(C(N)=O)n3)[C@H](O)[C@@H]2O)c(C)n1-c1cccnc1	.	.	.	.	-4	2	.	.
OC[C@@H]1[C@@H](c2ccccc2)C(c2cccc(Cl)c2)=NN1c1ccccc1	.	8	.	18	.	1	.	.
CCN(C[C@H]1N[C@@](CC)(C(=O)OC)[C@H]2C(=O)N(Cc3ccccc3)C(=O)[C@@H]12)C(=O)Nc1ccc(OC)cc1	.	10	.	-1	0	18*	47*	16*
O=C1OC(/C(=C\Nc2cc(Cl)ccc2O)[N+](=O)[O-])c2ccccc21 (stereo not drawn)	-1	-24	-2	-1	0	12*	51*	5
Cc1ccc([N+](=O)[O-])cc1N/C=C/C(=O)c1ccco1	0	-1	-15	-2	-29	9.3*	27*	25*
Oc1ccc(-c2csc(-c3c[nH]c4ccccc34)n2)c(O)c1	8	3	-30	1	-9	8.1*	88*	41*
CCOC(=O)Cn1nc(/C=C/c2ccc(OC)cc2)ccc1=O	0	-8	-7	-6	8	1	.	.
C[C@@H]1CN([C@H](C)CO)S(=O)(=O)c2ccc(Br)cc2O[C@@H]1CN(C)Cc1ccc(-c2ccccc2)cc1	.	.	.	.	1	14*	24*	11*
CSCCC(NC(=O)c1ccccc1Cl)C(=O)NCC(c1ccc(F)cc1)N1CCOCC1 (stereo not drawn)	.	.	.	.	-19	-1	.	.
CC(C)C1C(=O)N(Cc2cn(CCC3OCCCO3)nn2)CCS(=O)(=O)N1Cc1ccc(-c2ccc(Cl)c(Cl)c2)cc1 (stereo not drawn)	.	.	.	.	-36	1	.	.
Cc1ccc(S(=O)(=O)N/N=C/c2cccc([N+](=O)[O-])c2)cc1	0	-11	2	-16	-13	2	.	.
CNC(=O)c1ccc(Nc2nnc(-c3ccc(C(N)=O)cc3)c3ccccc23)cc1	0	-9	-2	10	21	2	.	.
COc1cccc(C(Nc2ccccc2)c2ccc3ccc(C)nc3c2O)c1 (stereo not drawn)	.	.	.	.	15	.	.	.
COc1ccccc1OCCNC(=O)c1cccc(S(=O)(=O)N2CC(C)OC(C)C2)c1 (stereo not drawn)	1	4	4	9	2	0	.	.
Cn1c(CNC(=O)C(Cc2ccccc2)NC(=O)c2cccc(F)c2)cc(=O)n(C)c1=O (stereo not drawn)	0	-1	.	-1	0	1	.	.
Cn1cccc1/C=C1\CCC/C(=C\c2cccn2C)C1=O	4	-8	-1	-23	-127	12*	99*	39*
CCCS(=O)(=O)NC(=O)C1(C)CCCN(C(=O)c2ccc3ccccc3c2)C1 (stereo not drawn)	.	.	.	.	-11	1	.	.
CC(C)(C)n1nnnc1C(c1ccc(F)cc1)N(Cc1ccc(F)cc1)Cc1ccco1 (stereo not drawn)	0	0	14	0	6	15*	17	15*
Cn1/c(=N/N=C/c2ccccn2)sc2ccccc21	.	.	.	.	-1	10*	114*	35*
SMILES	HIF activator	proCasp7 act	Calb FLC	procasp3 activ	Neddyl block	FXN GAA850 act	GAA30 counter	FXN GAA850 conf
CC(C)C[C@@]12C(=O)N(c3cccc(Cl)c3)C(=O)N1[C@H](c1ccc(Br)cc1)[C@@H]1C(=O)N(C(C)(C)C)C(=O)[C@@H]12	.	-5	.	2	-23	15*	33*	18*
C#CC[N+](C)(C)CCCCCCCC	0	4	-35	-4	1	-2	.	.
CCC(=O)Nc1c(C(=O)Nc2ccc3c(c2)OCCO3)oc2ccccc12	4	5	14	0	7	9.8*	104*	32*
Cc1nnc(SCC(=O)Nc2cccc(S(=O)(=O)N3CCCC3)c2)n1C1CC1	.	.	.	.	7	0	.	.
N/C(=N\OC(=O)c1cccs1)c1cccc(Br)c1	4	1	-2	5	-4	8.0*	57*	8
CC(C)C[C@@]12C(=O)N(c3cccc(Cl)c3)C(=O)N1[C@H](c1ccc(F)cc1)[C@@H]1C(=O)N(C3CCCCC3)C(=O)[C@@H]12	1	5	12	4	-2	12*	21	20*
CC1CCC(NC(=O)CCn2ccc3cc(S(=O)(=O)N4CCCC4)ccc32)CC1 (stereo not drawn)	0	-16	-5	1	8	8.4*	9	8.9*
Clc1ccc(-c2noc(CSc3nnc(Cc4cccs4)n3-c3ccccc3)n2)cc1	0	10	10	4	-8	15*	6	4
Nc1c(Cl)cc(-c2[nH]c3cc(C(=O)NCCO)ccc3c(=O)c2O)cc1Cl	0	-9	69	-11	11	-1	.	.
Cc1ccc(-c2nc(Nc3ccccc3)n[nH]2)cc1	.	-1	.	6	15	7.7*	112*	38*
CCOC(=O)C1(C)C(=O)CC2c3nc4ccccc4cc3CN2C1=O (stereo not drawn)	.	.	.	.	13	-1	.	.
CC1(C2CCC3C4CCC5CC6(CCC5(C)C4C(=O)CC32C)OCCO6)OCCO1 (stereo not drawn)	.	.	.	.	-1	-2	.	.
O=C(Nc1cccc(-c2nc3ccccc3o2)c1)c1cccnc1	0	6	4	-2	11	0	.	.
COc1cc2nc3c4ccccc4n(CC#N)c3nc2cc1OC	1	.	14	.	.	.	.	.
COC(=O)c1cc2c(n1S(=O)(=O)c1ccc(C)cc1)C(=O)C(=O)c1[nH]cc(C(=O)OCc3ccccc3)c1-2	.	.	.	.	-24	-10	.	.
CN1OC[C@@H]2CN(S(=O)(=O)c3cccc(C(F)(F)F)c3)[C@H](c3ccc(N4CCCCC4)cc3)C[C@@H]21	.	.	.	.	13	.	.	.
CC(=O)c1ccc(NC(=S)NC(=O)c2c(Cl)c(C)nn2C)cc1	0	-8	-2	10	-19	8.8*	23*	7
COC(=O)c1c(NC(=O)Cc2cccs2)sc(C(=O)N2CCCCC2)c1C	-1	5	2	-3	-42	9.2*	8	9.3*
NC(=O)c1csc(-c2ccc(CO)o2)n1	.	.	.	.	3	.	.	.

Source: PubChem BioAssay (several laboratories)
